pEC50, pIC50: −log10 of the molar value.
What was measured:
Format in all cases: functional, cell-based
HepG2 [1] = assay: Cytotoxicity against human HepG2 cells after 48 hrs by WST8 assay; details: for pIC50: HepG2, 48 h
Summary of the method: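 Hep G2 cells grown in DMEM + 10% FCS (37 °C, 8.5% CO2), seeded 4×10^3/well for 48 h, then 24 h serum-free at ~80% confluence. Compound from 1 mM methanol stock, 10 nM–50 µM, 48 h, serum-free; solvent controls. Then WST-8 for 1 h at 37 °C, absorbance 450 nm, normalized to untreated control. Triplicate, three independent passages (n = 9).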

HepG2 [2] = assay: Induction of apoptosis in human HepG2 cells assessed as caspase 3 activation after 24 hrs by fluorescence assay; details: HepG2, 24 h
Summary of the method: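 Hep G2 cells seeded 2×10^4/well and made serum-free as for the other assays. Compound given at 10 nM–50 µM (1 mM methanol stock) for 24 h. Lysed on ice in 0.1% Triton X-100 buffer, pH 7.5, then centrifuged. Supernatant incubated 1 h at 37 °C with 8 µM DEVD-AFC in PIPES/CHAPS/DTT buffer. AFC fluorescence (ex 400/em 505 nm) quantified against an AFC standard and normalized to BCA protein. n = 9.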

HepG2 [3] = assay: Cytotoxicity against human HepG2 cells assessed as LDH release after 48 hrs by microplate reader method
Summary of the method: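 Hep G2 cells in DMEM/10% FCS, seeded 2×10^4/well, switched to serum-free after 48 h at ~80% confluence. After 24 h, compound added at 10 nM–50 µM (1 mM methanol stock) for 48 h. Cells lysed on ice with 1% Triton X-100 Tris buffer. Lysate and medium LDH read kinetically as NADH loss ([…], 10 mM pyruvate, HEPES pH 7.0) at 340 nm over 60 min at 37 °C. Released vs total LDH normalized to positive and negative controls. n = 9.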

Structure (SMILES) | Activity (HepG2 [1]) | pIC50 (HepG2 [1]) | pEC50 (HepG2 [2]) | Activity (HepG2 [3])
C[C@@H]1Cc2c(Cl)cc(C(=O)N[C@H](Cc3ccccc3)C(=O)O)c(O)c2C(=O)O1 [3R14R-OCHRATOXIN A] | Dose-dependent effect | 5.49 | < 5.00 | Dose-dependent effect
C[C@@H]1Cc2c(Cl)cc(C(=O)N[C@@H](Cc3ccccc3)C(=O)O)c(O)c2C(=O)O1 [3R14S-OCHRATOXIN A] | Dose-dependent effect | 6.52 | 7.22 | Dose-dependent effect
C[C@H]1Cc2c(Cl)cc(C(=O)N[C@@H](Cc3ccccc3)C(=O)O)c(O)c2C(=O)O1 [3S14S-OCHRATOXIN A] | Dose-dependent effect | 6.40 | 7.10 | Dose-dependent effect
C[C@H]1Cc2c(Cl)cc(C(=O)N[C@H](Cc3ccccc3)C(=O)O)c(O)c2C(=O)O1 [3S14R-OCHRATOXIN A] | Dose-dependent effect | 5.30 | 5.42 | Dose-dependent effect

— ChEMBL document CHEMBL1157670, “Total synthesis and cytotoxicity evaluation of all ochratoxin A stereoisomers” (Bioorg Med Chem, 2010)
